Source: BindingDB's records for doi:10.1021/jm049389h (Johns Hopkins University, 2005)

Molecular target: Fatty acid synthase (Homo sapiens, UniProt P49327)
Assay: Inhibitory concentration against purified human fatty acid synthase activity in ZR-75-1 breast cancer cells
How it was run: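 FAS purified from ZR-75-1 human breast cancer cells (2 µg per well). Overall reaction read at 37 °C as malonyl-CoA-dependent NADPH oxidation at 340 nm, every 10 s for 5 min. Average of duplicate runs; neg means IC50 > 50 µg/mL.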

Fatty acid synthase, sequence (P49327 whole entry): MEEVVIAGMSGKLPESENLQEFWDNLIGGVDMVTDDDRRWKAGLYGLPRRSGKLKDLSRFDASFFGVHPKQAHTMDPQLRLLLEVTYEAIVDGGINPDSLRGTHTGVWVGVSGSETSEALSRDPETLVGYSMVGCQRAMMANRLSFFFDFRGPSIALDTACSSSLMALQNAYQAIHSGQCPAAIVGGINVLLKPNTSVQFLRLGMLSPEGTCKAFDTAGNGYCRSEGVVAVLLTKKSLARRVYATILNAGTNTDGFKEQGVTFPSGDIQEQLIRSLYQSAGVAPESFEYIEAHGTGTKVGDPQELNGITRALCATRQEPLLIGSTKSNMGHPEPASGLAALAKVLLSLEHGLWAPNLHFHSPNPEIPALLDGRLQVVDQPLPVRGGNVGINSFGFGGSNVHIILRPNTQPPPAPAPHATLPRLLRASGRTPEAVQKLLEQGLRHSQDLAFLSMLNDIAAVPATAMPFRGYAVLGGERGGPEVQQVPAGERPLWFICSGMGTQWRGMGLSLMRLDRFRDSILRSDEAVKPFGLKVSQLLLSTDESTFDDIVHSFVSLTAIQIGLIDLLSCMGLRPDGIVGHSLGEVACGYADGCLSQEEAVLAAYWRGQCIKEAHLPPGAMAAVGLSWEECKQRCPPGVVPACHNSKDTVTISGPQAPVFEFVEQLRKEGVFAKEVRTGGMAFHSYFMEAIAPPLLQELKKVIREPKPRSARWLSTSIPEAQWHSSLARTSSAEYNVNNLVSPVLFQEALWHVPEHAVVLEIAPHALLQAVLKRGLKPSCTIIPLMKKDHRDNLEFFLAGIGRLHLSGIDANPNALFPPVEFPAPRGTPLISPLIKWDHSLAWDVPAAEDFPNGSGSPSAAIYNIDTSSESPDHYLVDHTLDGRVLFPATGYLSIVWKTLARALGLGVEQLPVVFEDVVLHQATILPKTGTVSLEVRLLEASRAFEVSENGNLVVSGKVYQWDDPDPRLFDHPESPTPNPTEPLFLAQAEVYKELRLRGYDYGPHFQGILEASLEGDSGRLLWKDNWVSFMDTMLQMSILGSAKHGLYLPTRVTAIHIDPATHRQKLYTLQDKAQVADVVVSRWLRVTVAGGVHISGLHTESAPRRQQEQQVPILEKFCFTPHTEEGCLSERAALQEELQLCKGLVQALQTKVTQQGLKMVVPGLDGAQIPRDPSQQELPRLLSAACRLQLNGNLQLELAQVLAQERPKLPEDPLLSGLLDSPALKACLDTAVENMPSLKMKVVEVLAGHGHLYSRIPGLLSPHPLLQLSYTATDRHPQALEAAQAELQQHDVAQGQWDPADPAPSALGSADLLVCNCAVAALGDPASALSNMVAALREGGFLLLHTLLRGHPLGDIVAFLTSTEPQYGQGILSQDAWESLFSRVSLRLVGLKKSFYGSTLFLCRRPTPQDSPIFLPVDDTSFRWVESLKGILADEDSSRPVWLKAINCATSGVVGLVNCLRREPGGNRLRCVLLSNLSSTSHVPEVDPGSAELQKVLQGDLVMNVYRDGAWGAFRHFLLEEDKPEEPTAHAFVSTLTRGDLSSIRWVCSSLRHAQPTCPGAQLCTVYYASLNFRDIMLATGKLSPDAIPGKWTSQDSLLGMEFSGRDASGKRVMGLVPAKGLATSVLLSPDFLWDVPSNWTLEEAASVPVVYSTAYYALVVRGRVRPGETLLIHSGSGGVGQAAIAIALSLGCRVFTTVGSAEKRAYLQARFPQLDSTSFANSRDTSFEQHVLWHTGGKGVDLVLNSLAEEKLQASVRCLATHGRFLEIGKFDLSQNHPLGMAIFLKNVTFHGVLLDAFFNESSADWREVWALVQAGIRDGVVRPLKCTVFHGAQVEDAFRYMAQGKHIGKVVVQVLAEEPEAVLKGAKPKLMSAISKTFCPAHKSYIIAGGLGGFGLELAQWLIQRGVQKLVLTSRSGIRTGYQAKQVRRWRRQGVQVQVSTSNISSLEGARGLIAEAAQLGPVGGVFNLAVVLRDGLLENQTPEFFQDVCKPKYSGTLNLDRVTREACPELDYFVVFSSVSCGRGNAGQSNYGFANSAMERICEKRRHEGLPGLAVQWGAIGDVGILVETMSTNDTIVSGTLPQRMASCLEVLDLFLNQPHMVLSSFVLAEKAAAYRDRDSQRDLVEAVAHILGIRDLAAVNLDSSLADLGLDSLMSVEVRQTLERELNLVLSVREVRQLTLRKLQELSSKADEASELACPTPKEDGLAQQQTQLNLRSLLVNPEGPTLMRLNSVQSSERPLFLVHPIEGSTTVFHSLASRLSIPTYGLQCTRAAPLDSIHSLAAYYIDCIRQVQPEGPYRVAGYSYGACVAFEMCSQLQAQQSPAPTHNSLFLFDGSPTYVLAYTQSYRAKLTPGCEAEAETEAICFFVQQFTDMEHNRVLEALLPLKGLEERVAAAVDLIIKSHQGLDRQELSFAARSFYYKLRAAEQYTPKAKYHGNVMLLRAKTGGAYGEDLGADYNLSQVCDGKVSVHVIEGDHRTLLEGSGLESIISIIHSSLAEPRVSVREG

Structure (SMILES): C=C/C(C)=C/[C@@]1(C)SC(=O)C(C)C1=O (stereo partly drawn) [(R)-(+)-Thiolactomycin]
- IC50: 99.8 µM
